Experiment [1] concerns the target 5-hydroxytryptamine receptor 2B (Homo sapiens, UniProt P41595). Nature of the experiment: Binding affinity to 5-HT2BR (unknown origin). Summed up:
(§1)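 Run by the NIMH Psychoactive Drug Screening Program as competition radioligand binding on crude membranes of cells expressing the recombinant receptor. Eleven dilutions (0.05 nM–50 μM, prepared at 5× assay concentration) were made in 50 mM Tris-HCl, 10 mM MgCl₂, 1 mM EDTA, pH 7.4. Incubation was 1.5 h at rt in the dark, followed by GF/B filtration (0.3% PEI) and scintillation counting. IC₅₀ was converted to Ki; at least triplicate.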

The target in experiment [2] is 5-hydroxytryptamine receptor 1E (Homo sapiens, UniProt P28566). Nature of the experiment: Binding affinity to 5-HT1ER (unknown origin). Summed up:
as §1

The target in experiment [3] is 5-hydroxytryptamine receptor 1D (Homo sapiens, UniProt P28221). Nature of the experiment: Binding affinity to 5-HT1DR (unknown origin). Summed up:
as §1

Experiment [4] addresses 5-hydroxytryptamine receptor 5A (Homo sapiens, UniProt P47898). Nature of the experiment: Binding affinity to 5-HT5AR (unknown origin). Summed up: as §1
Experiment [5] concerns the target 5-hydroxytryptamine receptor 6 (Homo sapiens, UniProt P50406). In words: Binding affinity to 5-HT6R (unknown origin). The method, boiled down:
as §1

Experiment [6] addresses 5-hydroxytryptamine receptor 2A (Homo sapiens, UniProt P28223). In words: Binding affinity to 5-HT2AR (unknown origin). Summed up: as §1
For experiment [7], the target named is 5-hydroxytryptamine receptor 1B (Homo sapiens, UniProt P28222). Nature of the experiment: Binding affinity to 5-HT1BR (unknown origin). Summed up:
as §1

In experiment [8] the target is T1, 5-hydroxytryptamine receptor 7 (Homo sapiens, UniProt P34969). In words: Displacement of [3H] D-lysergic acid diethylamide from 5-HT7R (unknown origin) transfected in HEK293 cells incubated for 1.5 hrs by microbeta scintillation counter analysis. Type of experiment: cell-based. Background: In a radioligand displacement assay an active substance lowers the binding of a labelled ligand.

The target in experiment [9] is T2, 5-hydroxytryptamine receptor 2C (Homo sapiens, UniProt P28335).
T2 sequence (P28335 whole entry): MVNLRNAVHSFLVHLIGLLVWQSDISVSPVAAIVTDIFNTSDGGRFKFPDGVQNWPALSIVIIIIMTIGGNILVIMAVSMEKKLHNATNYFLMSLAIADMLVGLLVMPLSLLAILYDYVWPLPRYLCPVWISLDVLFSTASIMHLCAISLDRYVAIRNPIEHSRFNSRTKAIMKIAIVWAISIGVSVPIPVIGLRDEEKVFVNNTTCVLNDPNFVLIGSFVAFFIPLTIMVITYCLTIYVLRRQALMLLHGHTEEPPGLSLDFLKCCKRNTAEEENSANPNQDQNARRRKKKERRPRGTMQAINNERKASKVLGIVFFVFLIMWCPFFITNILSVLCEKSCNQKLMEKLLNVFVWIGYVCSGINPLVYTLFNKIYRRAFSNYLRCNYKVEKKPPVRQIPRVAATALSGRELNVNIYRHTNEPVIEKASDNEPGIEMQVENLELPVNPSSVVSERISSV
Nature of the experiment: Binding affinity to 5-HT2CR (unknown origin). Summed up: as §1

Experiment [10] has as its target T1, 5-hydroxytryptamine receptor 7. Nature of the experiment: Agonist activity at 5-HT7R (unknown origin) transfected in HEK293 cells expressing tTA-dependent luciferase reporter and beta arrestin 2-TEV fusion gene assessed as beta arrestin recruitment incubated for 22 hrs by Tango assay. The experiment is classed as functional, cell-based.
For experiment [11] the target is unchanged.
For experiment [12], the target named is T3, 5-hydroxytryptamine receptor 3A (Homo sapiens, UniProt P46098).
T3 sequence (P46098 whole entry): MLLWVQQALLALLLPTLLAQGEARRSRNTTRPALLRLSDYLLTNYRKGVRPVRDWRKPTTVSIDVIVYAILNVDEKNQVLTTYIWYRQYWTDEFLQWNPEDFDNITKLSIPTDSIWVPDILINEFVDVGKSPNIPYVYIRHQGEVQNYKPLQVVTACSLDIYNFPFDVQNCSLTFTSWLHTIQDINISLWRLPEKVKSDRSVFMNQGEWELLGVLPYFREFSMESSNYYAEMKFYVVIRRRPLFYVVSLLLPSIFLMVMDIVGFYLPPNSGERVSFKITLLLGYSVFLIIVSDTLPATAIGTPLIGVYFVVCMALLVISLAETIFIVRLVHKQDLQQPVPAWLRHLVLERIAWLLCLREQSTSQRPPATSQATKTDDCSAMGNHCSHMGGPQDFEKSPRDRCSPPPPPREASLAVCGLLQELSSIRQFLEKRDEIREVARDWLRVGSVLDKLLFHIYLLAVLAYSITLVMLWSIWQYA
Nature of the experiment: Binding affinity to 5-HT3R (unknown origin). The method, boiled down: as §1

In experiment [13] the target is T4, 5-hydroxytryptamine receptor 1A (Homo sapiens, UniProt P08908).
T4 sequence (P08908 whole entry): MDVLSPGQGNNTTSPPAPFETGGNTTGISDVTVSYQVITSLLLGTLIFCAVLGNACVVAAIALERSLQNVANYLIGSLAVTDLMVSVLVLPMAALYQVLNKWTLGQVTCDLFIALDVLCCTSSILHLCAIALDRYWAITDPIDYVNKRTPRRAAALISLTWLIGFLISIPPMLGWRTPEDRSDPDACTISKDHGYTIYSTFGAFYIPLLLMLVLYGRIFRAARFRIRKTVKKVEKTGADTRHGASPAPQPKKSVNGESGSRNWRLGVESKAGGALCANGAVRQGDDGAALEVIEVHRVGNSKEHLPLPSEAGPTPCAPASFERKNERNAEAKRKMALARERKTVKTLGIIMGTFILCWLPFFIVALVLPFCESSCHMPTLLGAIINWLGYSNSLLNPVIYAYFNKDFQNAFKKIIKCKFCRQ
Nature of the experiment: Binding affinity to 5-HT1AR (unknown origin). The method, boiled down:
as §1

Where only a bound is given, the exact number is not on record here.

By EC50 is commonly meant the concentration at which the effect is half-maximal.

Chain of 5-hydroxytryptamine receptor 1B (P28222 whole entry): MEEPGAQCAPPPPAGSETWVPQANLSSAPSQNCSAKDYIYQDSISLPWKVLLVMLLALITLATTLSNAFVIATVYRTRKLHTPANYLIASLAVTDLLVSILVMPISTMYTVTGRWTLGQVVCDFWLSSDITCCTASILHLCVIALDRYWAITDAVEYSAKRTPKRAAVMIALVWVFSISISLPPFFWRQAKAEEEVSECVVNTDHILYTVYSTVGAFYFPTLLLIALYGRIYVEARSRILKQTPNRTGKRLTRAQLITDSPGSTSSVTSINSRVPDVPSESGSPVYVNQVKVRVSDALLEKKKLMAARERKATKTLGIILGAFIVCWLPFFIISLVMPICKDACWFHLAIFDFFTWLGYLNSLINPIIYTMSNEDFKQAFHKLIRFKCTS
Chain of 5-hydroxytryptamine receptor 1D (P28221 whole entry): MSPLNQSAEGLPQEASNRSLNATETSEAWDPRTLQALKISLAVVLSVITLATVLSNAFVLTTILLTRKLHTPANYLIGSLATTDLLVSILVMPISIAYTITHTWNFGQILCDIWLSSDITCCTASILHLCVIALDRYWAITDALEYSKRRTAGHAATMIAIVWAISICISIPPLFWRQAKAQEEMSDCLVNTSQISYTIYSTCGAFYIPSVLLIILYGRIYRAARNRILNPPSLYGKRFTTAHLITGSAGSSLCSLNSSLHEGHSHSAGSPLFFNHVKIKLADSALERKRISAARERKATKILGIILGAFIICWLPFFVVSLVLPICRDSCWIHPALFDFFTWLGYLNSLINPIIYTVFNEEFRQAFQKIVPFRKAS
Chain of 5-hydroxytryptamine receptor 2B (P41595 whole entry): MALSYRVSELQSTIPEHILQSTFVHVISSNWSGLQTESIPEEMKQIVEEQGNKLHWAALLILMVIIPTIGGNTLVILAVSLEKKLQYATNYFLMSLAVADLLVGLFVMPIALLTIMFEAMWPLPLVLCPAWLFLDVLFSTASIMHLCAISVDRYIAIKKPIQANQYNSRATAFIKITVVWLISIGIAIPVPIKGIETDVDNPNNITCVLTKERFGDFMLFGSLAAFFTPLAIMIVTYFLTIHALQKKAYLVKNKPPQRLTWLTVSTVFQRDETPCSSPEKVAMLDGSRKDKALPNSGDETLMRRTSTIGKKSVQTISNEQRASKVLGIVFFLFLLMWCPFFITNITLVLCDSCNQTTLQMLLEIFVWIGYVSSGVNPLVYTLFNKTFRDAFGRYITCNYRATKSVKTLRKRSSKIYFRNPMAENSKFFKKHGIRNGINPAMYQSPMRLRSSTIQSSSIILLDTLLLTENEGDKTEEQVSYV
Chain of 5-hydroxytryptamine receptor 5A (P47898 whole entry): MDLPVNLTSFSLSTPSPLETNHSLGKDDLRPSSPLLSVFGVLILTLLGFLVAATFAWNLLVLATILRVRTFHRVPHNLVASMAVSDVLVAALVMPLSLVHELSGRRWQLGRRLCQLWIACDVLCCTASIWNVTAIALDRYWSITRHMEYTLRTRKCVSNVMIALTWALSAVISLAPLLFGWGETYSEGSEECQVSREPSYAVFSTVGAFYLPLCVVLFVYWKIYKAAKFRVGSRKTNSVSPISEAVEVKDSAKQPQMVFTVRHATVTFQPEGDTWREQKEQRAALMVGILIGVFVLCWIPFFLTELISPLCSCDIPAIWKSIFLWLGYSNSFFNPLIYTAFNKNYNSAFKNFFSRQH
T1 sequence (P34969 whole entry): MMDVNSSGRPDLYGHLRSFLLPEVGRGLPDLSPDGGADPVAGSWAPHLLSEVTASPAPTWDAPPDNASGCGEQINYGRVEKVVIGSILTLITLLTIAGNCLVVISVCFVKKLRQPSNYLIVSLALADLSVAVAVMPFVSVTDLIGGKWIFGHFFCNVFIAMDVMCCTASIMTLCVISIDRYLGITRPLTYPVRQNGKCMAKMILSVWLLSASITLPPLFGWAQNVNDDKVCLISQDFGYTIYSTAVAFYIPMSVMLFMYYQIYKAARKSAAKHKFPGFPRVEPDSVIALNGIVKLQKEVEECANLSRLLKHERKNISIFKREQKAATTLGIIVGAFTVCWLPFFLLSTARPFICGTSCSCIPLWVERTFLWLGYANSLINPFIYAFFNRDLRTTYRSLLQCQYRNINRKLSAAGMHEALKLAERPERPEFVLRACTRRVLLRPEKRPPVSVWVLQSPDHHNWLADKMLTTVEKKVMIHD
Chain of 5-hydroxytryptamine receptor 6 (P50406 whole entry): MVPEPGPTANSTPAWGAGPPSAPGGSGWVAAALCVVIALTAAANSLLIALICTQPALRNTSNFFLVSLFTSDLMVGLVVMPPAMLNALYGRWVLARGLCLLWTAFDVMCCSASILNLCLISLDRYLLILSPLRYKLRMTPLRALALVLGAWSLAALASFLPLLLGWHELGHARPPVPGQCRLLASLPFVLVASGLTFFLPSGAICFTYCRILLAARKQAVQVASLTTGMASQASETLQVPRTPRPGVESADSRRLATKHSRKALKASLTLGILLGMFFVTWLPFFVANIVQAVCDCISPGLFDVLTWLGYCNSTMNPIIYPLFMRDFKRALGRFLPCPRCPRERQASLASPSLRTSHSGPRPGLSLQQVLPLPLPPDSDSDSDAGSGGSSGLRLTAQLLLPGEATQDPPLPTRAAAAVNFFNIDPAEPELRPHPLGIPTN
Chain of 5-hydroxytryptamine receptor 1E (P28566 whole entry): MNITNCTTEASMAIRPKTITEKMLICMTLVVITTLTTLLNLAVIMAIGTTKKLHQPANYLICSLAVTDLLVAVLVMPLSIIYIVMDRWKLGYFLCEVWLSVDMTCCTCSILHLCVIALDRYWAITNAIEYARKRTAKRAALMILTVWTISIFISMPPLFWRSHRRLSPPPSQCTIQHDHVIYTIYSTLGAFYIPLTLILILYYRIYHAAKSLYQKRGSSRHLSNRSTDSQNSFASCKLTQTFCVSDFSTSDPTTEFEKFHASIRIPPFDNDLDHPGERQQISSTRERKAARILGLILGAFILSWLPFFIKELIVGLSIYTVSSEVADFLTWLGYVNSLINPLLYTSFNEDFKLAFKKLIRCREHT
Chain of 5-hydroxytryptamine receptor 2A (P28223 whole entry): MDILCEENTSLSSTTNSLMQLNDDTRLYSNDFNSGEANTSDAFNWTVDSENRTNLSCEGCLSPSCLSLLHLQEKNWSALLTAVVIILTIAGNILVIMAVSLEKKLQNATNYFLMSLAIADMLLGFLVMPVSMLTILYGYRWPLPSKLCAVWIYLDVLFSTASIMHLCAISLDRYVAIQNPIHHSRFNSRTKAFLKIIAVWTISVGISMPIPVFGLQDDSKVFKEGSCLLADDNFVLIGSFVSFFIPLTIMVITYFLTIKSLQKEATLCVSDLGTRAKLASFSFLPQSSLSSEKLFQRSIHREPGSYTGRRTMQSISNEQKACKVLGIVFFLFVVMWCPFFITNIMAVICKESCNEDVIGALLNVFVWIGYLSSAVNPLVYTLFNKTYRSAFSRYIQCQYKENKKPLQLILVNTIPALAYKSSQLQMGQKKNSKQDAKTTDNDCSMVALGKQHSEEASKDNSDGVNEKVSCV

For the compound `COc1ccccc1-c1cc(CN(C)C)ccc1Cl`, the Ki in experiment [1] is 11 nM; in experiment [2], 4100 nM; in experiment [3] it was 1300 nM; in experiment [4] it was 220 nM; in experiment [5] it was 440 nM; in [6] it was 360 nM. In addition, the Ki in experiment [7] is 830 nM; in experiment [8] (read-out: pKi (converted)), 20 nM; in experiment [9], 270 nM; in [12], 1000 nM; in [13] it was 2100 nM. In addition, the values for the EC50 in experiment [10] (read-out: EC50) and in [11] were 480 nM and 1100 nM, respectively.

Consider `CCCCNCc1ccc(Cl)c(-c2ccccc2OC)c1`, for which the Ki in [1] was 15 nM; in experiment [2], more than 10000 nM; in experiment [3] it was 2000 nM; in experiment [4], 360 nM; in experiment [5], 240 nM; in experiment [6], 280 nM. Besides, the Ki in experiment [7] is more than 10000 nM; in experiment [8] (read-out: Ki), 52 nM; in experiment [9], 310 nM; in experiment [12] it was more than 10000 nM. The 50% effective concentration (EC50) result in experiment [10] (hek293) is given as “Not Active”.

For the compound `CCCCNCCc1ccc(Cl)c(-c2ccccc2OC)c1.Cl`, the Ki was 130 nM in [1]; more than 10000 nM in experiment [2]; 110 nM in experiment [3]; 2400 nM in experiment [4]; more than 10000 nM in experiment [5]; 570 nM in experiment [6]. Also, the Ki in experiment [7] is 280 nM; in [8] (read-out: Ki), 64 nM; in [9] it was more than 10000 nM; in experiment [12], more than 10000 nM; in [13], 220 nM. Moreover, the EC50 entry in experiment [10] (hek293) is “Not Active”.

Take `CNCc1ccc(Cl)c(-c2ccccc2OC)c1`: the Ki in [1] turned out to be 13 nM; in experiment [2] it was 2400 nM; in [3] it was 1200 nM; in experiment [4] it was 420 nM; in experiment [5], 1300 nM; in [6], 380 nM. Moreover, the Ki in [7] was 1200 nM; in experiment [9], 200 nM; in experiment [12] it was more than 10000 nM; in experiment [13], 1700 nM. Also, the EC50 in [10] (read-out: EC50) amounted to 150 nM; in [11] it was 460 nM.

For `CCNCc1ccc(Cl)c(-c2ccccc2OC)c1`, the Ki was 19 nM in [1]; more than 10000 nM in experiment [2]; 220 nM in [3]; 1800 nM in experiment [4]; 1400 nM in [5]; 910 nM in [6]. Moreover, the Ki in experiment [7] is 210 nM; in [9], 45 nM; in experiment [12] it was more than 10000 nM; in experiment [13], 840 nM.

On to `CNCCc1ccc(Cl)c(-c2ccccc2OC)c1`, for which the Ki in experiment [1] came out at 69 nM; in [2], 180 nM; in [3], 3.3 nM; in experiment [4], 910 nM; in experiment [5], 740 nM; in experiment [6] it was 170 nM. Moreover, the Ki in [7] was 84 nM; in experiment [8] (read-out: Ki), 1.6 nM; in experiment [9] it was more than 10000 nM; in [12], more than 10000 nM; in experiment [13], 280 nM. Besides, the EC50 in [10] (read-out: EC50) was found to be 71 nM; in experiment [11] it was 73 nM.

Consider `COc1ccccc1-c1cc(C2CCN(C)C2)ccc1Cl` (stereo not given), for which the Ki in [1] was 170 nM; in experiment [2], 4100 nM; in [3] it was 19 nM; in [4], 1000 nM; in experiment [5], more than 10000 nM; in experiment [6], 1200 nM. In addition, the Ki in [7] was 12 nM; in experiment [9], 920 nM; in [12], 420 nM; in [13], 200 nM.

As to `COc1ccccc1-c1cc(CCN(C)C)ccc1Cl`, the Ki in experiment [1] came out at 280 nM; in [2], 2200 nM; in experiment [3], 86 nM; in [4], 380 nM; in experiment [5], 1000 nM; in [6], 250 nM. Moreover, the Ki was 74 nM in experiment [7]; 2.5 nM in experiment [8] (read-out: Ki); more than 10000 nM in [9]; more than 10000 nM in [12]; 280 nM in experiment [13]. Besides, the concentration giving a half-maximal response (EC50) was 56 nM in experiment [10] (read-out: EC50) and 84 nM in experiment [11].

In the case of `COc1ccccc1-c1cc(C2CCNC2)ccc1Cl` (stereo not given), the Ki in [1] is 50 nM; in experiment [2], 770 nM; in [3], 3.4 nM; in experiment [4] it was 970 nM; in experiment [5], 400 nM; in [6], 340 nM. The Ki in [7] is 410 nM; in experiment [9], more than 10000 nM; in experiment [12], 590 nM; in [13], 96 nM.

For `CCCNCc1ccc(Cl)c(-c2ccccc2OC)c1`, the Ki in experiment [1] was 12 nM; in experiment [2], more than 10000 nM; in [3], 220 nM; in [4], 120 nM; in [5] it was 3500 nM; in experiment [6], 670 nM. Further, the Ki in experiment [7] is 640 nM; in [9], 200 nM; in [12], more than 10000 nM; in experiment [13], 420 nM.

In the case of `CCCN(CCC)Cc1ccc(Cl)c(-c2ccccc2OC)c1`, the Ki was 80 nM in experiment [1]; more than 10000 nM in [2]; more than 10000 nM in [3]; more than 10000 nM in experiment [4]; more than 10000 nM in experiment [5]; more than 10000 nM in experiment [6]. In addition, the Ki in [7] is more than 10000 nM; in experiment [8] (read-out: Ki), more than 10000 nM; in experiment [9], 2600 nM; in experiment [12] it was more than 10000 nM; in experiment [13], 400 nM. Also, in [10] (hek293), the EC50 result is given as “Not Active”.

For the compound `CCN(CC)Cc1ccc(Cl)c(-c2ccccc2OC)c1`, the Ki in experiment [1] was 67 nM; in [2], more than 10000 nM; in experiment [3], more than 10000 nM; in experiment [4] it was 230 nM; in experiment [5] it was 2000 nM; in [6], more than 10000 nM. The Ki is more than 10000 nM in experiment [7]; 110 nM in [8] (read-out: Ki); 820 nM in experiment [9]; more than 10000 nM in experiment [12]; 1700 nM in experiment [13]. In experiment [10] (hek293), the EC50 result was “Not Active”.

For `CCCNCCc1ccc(Cl)c(-c2ccccc2OC)c1.Cl`, the Ki in experiment [1] was 170 nM; in experiment [2], more than 10000 nM; in experiment [3], 41 nM; in experiment [4] it was 240 nM; in experiment [5], more than 10000 nM; in [6] it was 600 nM. Besides, the Ki in [7] is 250 nM; in experiment [8] (read-out: Ki), 8.7 nM; in [8] (read-out: pKi (converted)), 8.51 nM; in experiment [9] it was more than 10000 nM; in experiment [12], more than 10000 nM; in experiment [13], 140 nM. Also, the half-maximal effective concentration (EC50) entry is “Not Active” in [10] (hek293) and 1000 nM in experiment [11].

`Cc1nn(C)c(C)c1-c1cccc(CCN(C)C)c1`: the Ki in experiment [8] (read-out: Ki) is 1.3 nM. The figures for the EC50 in [10] (read-out: EC50) and in experiment [11] were 21 nM and 83 nM, respectively.

These data come from ChEMBL document CHEMBL5038590, “Discovery of G Protein-Biased Ligands against 5-HT7R” (J Med Chem, 2021).
